Published values pooled from the literature.
Protocols differ between the studies behind these lines.
Target: Casein kinase I isoform gamma-2 (CSNK1G2, Homo sapiens, UniProt P78368)

For COc1ccnn2ncc(-c3ccnc(N(C)C)n3)c12, the remaining binding was 81% (binding; 1 µM).
For O=C(Nc1c[nH]nc1C(=O)NC1CCNCC1)c1cc(F)cc(F)c1, the remaining binding was 100% (binding; competition with immobilised ligand; 1 µM).
The remaining binding of O=C1CCc2cc(Nc3cc(OC4CCOCC4)c([N+](=O)[O-])cc3Cl)ccc2N1 is reported as 88% (cell-free assay; competition with immobilised ligand; 1 µM).
With CC1CCCN1c1nccc(-c2cnn3ncccc23)n1 (stereo not drawn) the remaining binding was 77% (binding; 1 µM).
For CC(C)(C)c1ccc(-c2nc(CBr)nn2-c2cccc(O)c2)cc1, the remaining binding was 93% (cell-free assay; competition with immobilised ligand; 10 µM).
With CN(C)c1nccc(-c2cnc3ncccn23)n1 the remaining binding was 89% (binding; 1 µM).
O=C(c1ccc(Nc2ncc(Cl)c(-c3ccc(Cl)s3)n2)cc1)N1CCC(N2CCCC2)CC1 gave a remaining binding of 100% (binding; competition with immobilised ligand; 1 µM).
CN([C@@H]1CCc2c(CC(=O)O)c3ccccc3n2C1)S(=O)(=O)c1ccc(F)cc1 gave a remaining binding of 100% (cell-free assay; competition with immobilised ligand; 1 µM).
For O=C(NCCCN1CCOCC1)c1ccc(Nc2ncc(Cl)c(-c3ccc(Cl)s3)n2)cc1, the remaining binding was 100% (binding; competition with immobilised ligand; 1 µM).
For Nc1ncc2c(n1)-c1c([nH]c3ccc(C#CC4CC4)cc13)CCCC2, the remaining binding was 100% (binding; competition with immobilised ligand; 1 µM).
For CN(C)c1nccc(-c2cnn3ncccc23)n1, the remaining binding was 85% (binding; 1 µM).
With c1cncc(-c2cccc(Nc3nccc(NC4CCCCC4)n3)c2)c1 the remaining binding was 80% (binding; competition with immobilised ligand; 10 µM).
The remaining binding of COc1ncc2cc3ccccc3nc2c1C#N is reported as 98% (cell-free assay; competition with immobilised ligand; 5 µM).
For Cc1c(C(=O)O)cc(-c2ccc(C3CCNCC3)cc2)c2ccc(-c3ccc(C(F)(F)F)cc3)cc12, the remaining binding was 100% (cell-free assay; competition with immobilised ligand; 1 µM).
O=C(c1ccc(Nc2ncc(Cl)c(-c3cc4ccccc4s3)n2)cc1)N1CCC(N2CCCC2)CC1 gave a remaining binding of 100% (binding; competition with immobilised ligand; 1 µM).
With O=C(N1CCS(=O)(=O)CC1)N1C[C@H](c2ccc(OC(F)(F)F)cc2)C[C@H](c2nc(C3CC3)no2)C1 the remaining binding was 89% (cell-free assay; competition with immobilised ligand; 1 µM).
COc1cnc(Nc2cccc(S(N)(=O)=O)c2)nc1N1CCN(c2ccccc2)C(=O)C1 gave a remaining binding of 96% (binding; competition with immobilised ligand; 1 µM).
The remaining binding of Cn1cc(Cl)c2c(Oc3c(F)cc(Nc4cc(Cl)nc(N)n4)cc3F)ccnc21 is reported as 83% (cell-free assay; competition with immobilised ligand; 0.1 µM).
N[C@H]1CCN(c2nccc(-c3cnn4ncccc34)n2)C1 has a remaining binding of 98% (binding; 1 µM).
Cn1nc(C(F)(F)F)cc1-c1cnc(N2CCc3cc(S(=O)(=O)Nc4c(F)cc(Cl)cc4F)cc(N4CCCC4=O)c32)nc1 has a remaining binding of 100% (cell-free assay; competition with immobilised ligand; 1 µM).
With C[C@@H]1CCN(c2nccc(-c3cnn4ncccc34)n2)C1 the remaining binding was 62% (binding; 1 µM).
